Consider 24 compounds from ChEMBL document CHEMBL1126044, “Affinity of human growth hormone-releasing factor (1-29)NH2 analogues for GRF binding sites in rat adenopituitary” (J Med Chem, 1992).

In assay [1] the target is T1, Growth hormone-releasing hormone receptor (Rattus norvegicus, UniProt Q02644).
T1 sequence (Q02644 whole entry): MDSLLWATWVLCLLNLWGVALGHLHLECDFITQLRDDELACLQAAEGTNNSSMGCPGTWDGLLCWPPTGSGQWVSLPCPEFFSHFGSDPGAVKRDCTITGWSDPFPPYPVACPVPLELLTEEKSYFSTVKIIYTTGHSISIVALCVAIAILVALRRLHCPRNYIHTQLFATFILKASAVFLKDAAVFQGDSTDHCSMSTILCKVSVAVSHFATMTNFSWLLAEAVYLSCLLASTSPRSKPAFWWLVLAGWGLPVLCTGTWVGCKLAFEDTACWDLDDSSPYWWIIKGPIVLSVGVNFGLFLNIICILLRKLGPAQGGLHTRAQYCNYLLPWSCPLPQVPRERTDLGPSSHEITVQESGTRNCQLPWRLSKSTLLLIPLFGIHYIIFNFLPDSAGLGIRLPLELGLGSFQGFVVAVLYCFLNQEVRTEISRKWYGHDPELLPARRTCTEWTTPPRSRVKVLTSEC
Briefly: Compound was tested to Inhibit [125I]-Growth hormone-releasing factor in rat adenopituitary homogenates. Put shortly:
(§1)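 Anterior pituitaries from 2-month-old male Sprague-Dawley rats homogenized in ice-cold 50 mM Tris-HCl pH 7.4 with 5 mM MgCl2, 5 mM EDTA. Homogenate (70–75 µg protein) incubated with 35–50 pM [125I-Tyr10]hGRF(1-44)NH2 and peptide at 0–1000 nM in Tris-HCl buffer pH 7.4 with 5 mM EDTA, 5 mM MgCl2, 0.42% BSA, 60 min at 23 °C. Nonspecific binding defined with 2.4 µM rGRF(1-29)NH2. Bound fraction separated by centrifugation and gamma-counted. IC50 fitted with LIGAND. Mean ± SEM of three experiments, each in duplicate or triplicate.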

For assay [2], the target named is T2, Growth hormone-releasing hormone receptor (Rattus norvegicus) (UniProt Q02644).
T2 sequence (whole entry): T1 sequence (Q02644 whole entry)
The assay is described as follows: Relative affinity compared to hGRF(1-29)NH2. The assay is classed as functional. The method in brief: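 Radioligand competition in rat anterior pituitary homogenate using [125I-Tyr10]hGRF(1-44)NH2 at 35–50 pM and peptides at 0–1000 nM, 60 min at 23 °C. Relative affinity is the binding IC50 expressed as a percentage relative to hGRF(1-29)NH2.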

The species entered for the next assay is Rattus norvegicus. The assay is described as follows: Residual concentration after 60 min incubation with pituitary homogenates, in the binding assay conditions, by quantitative HPLC method. The assay is classed as functional. The method in brief:
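Peptide at 10 µM incubated with rat pituitary homogenate (150 µg protein/100 µL) in binding-assay conditions at 23 °C for 0 and 60 min. Reaction stopped with cold 50 mM phosphate pH 0.8 and centrifugation. Controls without homogenate accounted for adsorption. Remaining peptide measured by C18 HPLC (0.01% TFA/acetonitrile gradient, UV 214 nm) and peak-area integration.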

The target in assay [3] is T1, Growth hormone-releasing hormone receptor. Briefly: Compound was tested to Inhibit [125I]GRF in rat adenopituitary homogenates. The method in brief:
as §1

`CC[C@H](C)[C@H](NC(=O)[C@H](C)NC(=O)[C@H](CC(=O)O)NC(=O)[C@H](C)NC(=O)[C@H](Cc1ccc(O)cc1)NC(=O)CCCCCCCN)C(=O)N[C@@H](Cc1ccccc1)C(=O)N[C@H](C(=O)N[C@@H](CC(N)=O)C(=O)N[C@@H](CO)C(=O)N[C@@H](Cc1ccc(O)cc1)C(=O)N[C@@H](CCCN=C(N)N)C(=O)N[C@@H](CCCCN)C(=O)N[C@H](C(=O)N[C@@H](CC(C)C)C(=O)NCC(=O)N[C@@H](CCC(N)=O)C(=O)N[C@@H](CC(C)C)C(=O)N[C@@H](CO)C(=O)N[C@@H](C)C(=O)N[C@@H](CCCN=C(N)N)C(=O)N[C@@H](CCCCN)C(=O)N[C@@H](CC(C)C)C(=O)N[C@@H](CC(C)C)C(=O)N[C@@H](CCC(N)=O)C(=O)N[C@@H](CC(=O)O)C(=O)N[C@H](C(=O)N[C@@H](CCSC)C(=O)N[C@@H](CO)C(=O)N[C@@H](CCCN=C(N)N)C(N)=O)[C@@H](C)CC)C(C)C)[C@@H](C)O`: the IC50 in assay [1] amounted to 21.6 nM. In assay [2], this compound showed an Activity of 26%. In the assay filed under Rattus norvegicus, this compound had a Residual peptide remaining after 60 min of 100%. In assay [2], `CC[C@H](C)[C@H](NC(=O)[C@H](C)NC(=O)[C@H](CC(=O)O)NC(=O)[C@H](C)NC(=O)[C@@H](N)Cc1ccc(O)cc1)C(=O)N[C@@H](Cc1ccccc1)C(=O)N[C@H](C(=O)N[C@@H](CC(N)=O)C(=O)N[C@@H](CO)C(=O)N[C@@H](Cc1ccc(O)cc1)C(=O)N[C@@H](CCCN=C(N)N)C(=O)N[C@@H](CCCCN)C(=O)N[C@H](C(=O)N[C@@H](CC(C)C)C(=O)NCC(=O)N[C@@H](CCC(N)=O)C(=O)N[C@@H](CC(C)C)C(=O)N[C@@H](CO)C(=O)N[C@@H](C)C(=O)N[C@@H](CCCN=C(N)N)C(=O)N[C@@H](CCCCN)C(=O)N[C@@H](CC(C)C)C(=O)N[C@@H](CC(C)C)C(=O)N[C@@H](CCC(N)=O)C(=O)N[C@@H](CC(=O)O)C(=O)N[C@H](C(=O)N[C@@H](CCSC)C(=O)N[C@@H](CO)C(=O)N[C@@H](CCCN=C(N)N)C(N)=O)[C@@H](C)CC)C(C)C)[C@@H](C)O` had an Activity of 100%. Besides, the Residual peptide remaining after 60 min in the assay listed under Rattus norvegicus was 81%. On to `CC[C@H](C)[C@H](NC(=O)[C@H](C)NC(=O)[C@H](CC(=O)O)NC(=O)[C@H](C)NC(=O)[C@H](Cc1ccc(O)cc1)NC(=O)CCCCCN)C(=O)N[C@@H](Cc1ccccc1)C(=O)N[C@H](C(=O)N[C@@H](CC(N)=O)C(=O)N[C@@H](CO)C(=O)N[C@@H](Cc1ccc(O)cc1)C(=O)N[C@@H](CCCN=C(N)N)C(=O)N[C@@H](CCCCN)C(=O)N[C@H](C(=O)N[C@@H](CC(C)C)C(=O)NCC(=O)N[C@@H](CCC(N)=O)C(=O)N[C@@H](CC(C)C)C(=O)N[C@@H](CO)C(=O)N[C@@H](C)C(=O)N[C@@H](CCCN=C(N)N)C(=O)N[C@@H](CCCCN)C(=O)N[C@@H](CC(C)C)C(=O)N[C@@H](CC(C)C)C(=O)N[C@@H](CCC(N)=O)C(=O)N[C@@H](CC(=O)O)C(=O)N[C@H](C(=O)N[C@@H](CCSC)C(=O)N[C@@H](CO)C(=O)N[C@@H](CCCN=C(N)N)C(N)=O)[C@@H](C)CC)C(C)C)[C@@H](C)O`, for which the Activity in assay [2] is 85%. In the case of `CC[C@H](C)[C@H](NC(=O)[C@H](C)NC(=O)[C@H](CC(=O)O)NC(=O)[C@H](C)NC(=O)[C@H](Cc1ccc(O)cc1)NC(C)=O)C(=O)N[C@@H](Cc1ccccc1)C(=O)N[C@H](C(=O)N[C@@H](CC(N)=O)C(=O)N[C@@H](CO)C(=O)N[C@@H](Cc1ccc(O)cc1)C(=O)N[C@@H](CCCN=C(N)N)C(=O)N[C@@H](CCCCN)C(=O)N[C@H](C(=O)N[C@@H](CC(C)C)C(=O)NCC(=O)N[C@@H](CCC(N)=O)C(=O)N[C@@H](CC(C)C)C(=O)N[C@@H](CO)C(=O)N[C@@H](C)C(=O)N[C@@H](CCCN=C(N)N)C(=O)N[C@@H](CCCCN)C(=O)N[C@@H](CC(C)C)C(=O)N[C@@H](CC(C)C)C(=O)N[C@@H](CCC(N)=O)C(=O)N[C@@H](CC(=O)O)C(=O)N[C@H](C(=O)N[C@@H](CCSC)C(=O)N[C@@H](CO)C(=O)N[C@@H](CCCN=C(N)N)C(N)=O)[C@@H](C)CC)C(C)C)[C@@H](C)O`, the Activity in assay [2] was determined as 32%. Further, the Residual peptide remaining after 60 min in the assay listed under Rattus norvegicus came out at 85%.

Turning to H-ADAIFTNSYRKVLAQLSARKLLQDIMSR-NH2, the Activity in assay [2] amounted to 1.5%. Consider H-ADAIFTSSYRRILGQLYARKLLHEIMNR-NH2, for which the Activity in assay [2] was determined as 13%. The Residual peptide remaining after 60 min in the assay filed under Rattus norvegicus was determined as 100%.

As to H-DAIFTNSYRKVLAQLSARKLLQDIMSR-NH2, the concentration for half-maximal inhibition (IC50) in assay [1] turned out to be 311 nM. Further, the Activity in assay [2] was found to be 1.8%. This compound yielded a Residual peptide remaining after 60 min in the assay filed under Rattus norvegicus of 93%. In assay [1], H-HADAIFTSSYRRILGQLYARKLLHEIMNR-NH2 yielded an IC50 of 9.8 nM. Moreover, the Activity in assay [2] stood at 57%. For the compound H-YADAIFTNSYRKGQLSARKLLQDIMSR-NH2, the IC50 in assay [3] is over 1000 nM.

H-YADAIFTNSYRKLGQLSARKLLQDIMSR-NH2 showed a concentration for half-maximal inhibition (IC50) in assay [1] of over 1000 nM. This compound came in with a Residual peptide remaining after 60 min in the assay listed under Rattus norvegicus of 89%. For H-YADAIFTNSYRKQLSARKLLQDIMSR-NH2, in assay [3], the IC50 was over 1000 nM.

In turn, H-YADAIFTNSYRKVLGLLQDIMSR-NH2 yielded a half-maximal inhibitory concentration (IC50) in assay [3] of over 1000 nM. In assay [3], H-YADAIFTNSYRKVLGLSARKLLQDIMSR-NH2 had an IC50 of over 1000 nM.

Consider H-YADAIFTNSYRKVLGQLSARKLLDIMSR-NH2, for which the Activity in assay [2] was 12%. The compound further showed a Residual peptide remaining after 60 min in the assay filed under Rattus norvegicus of 85%. The like results for H-YADAIFTNSYRKVLGQLSARKLLQDIMR-NH2 were, in that order, 78% and 100%.

Compound H-YADAIFTNSYRKVLGQLSARKLLQDIMS-NH2 showed a concentration for half-maximal inhibition (IC50) in assay [1] of 20.2 nM. The compound also registered an Activity in assay [2] of 28%. In turn, H-YADAIFTNSYRKVLGQLSARKLLQDIR-NH2 had an Activity in assay [2] of 4.6%. In the assay filed under Rattus norvegicus, this compound gave a Residual peptide remaining after 60 min of 94%. Turning to H-YADAIFTNSYRKVLGQLSARKLLQDISR-NH2, the Activity in assay [2] stood at 62%. Take H-YADAIFTNSYRKVLGQLSARKLLQDMSR-NH2: in assay [1], the IC50 was 20.3 nM. This compound displayed an Activity in assay [2] of 30%. On to H-YADAIFTNSYRKVLGQLSARKLLQIMSR-NH2, for which, in assay [2], the Activity came to 33%.

As to H-YADAIFTNSYRKVLGQLSLLQDIMSR-NH2, the Activity in assay [2] was 0.6%. This compound came in with an IC50 in assay [3] of 1000 nM. Turning to H-YADAIFTNSYRKVLQLSARKLLQDIMSR-NH2, inhibition in assay [1] was half-maximal at 1000 nM (IC50). In the assay filed under Rattus norvegicus, the Residual peptide remaining after 60 min amounted to 88%. In the case of H-YADAIFTNSYRVLGQLSARKLLQDIMSR-NH2, the midpoint of inhibition in assay [1], the IC50, lay at 836 nM. The compound also came in with an Activity in assay [2] of 0.7%. The same compound came in with a Residual peptide remaining after 60 min in the assay filed under Rattus norvegicus of 92%. Compound H-YADAIFTSYRKVLGQLSARKLLQDIMSR-NH2 returned an Activity in assay [2] of 5.9%. In addition, the Residual peptide remaining after 60 min in the assay listed under Rattus norvegicus worked out at 100%.
